Active and inactive are the calls of the source. The rule behind the calls is not given here.
How the values were obtained:
[1] = (§1) Antiviral activity against Influenza A virus (A/California/04/2009(H1N1)) infected in MDCK cells assessed as reduction in viral HA titer by measuring reduction in chicken RBC […] after 24 hrs by hemagglutination test; assay type: functional, cell-based
Summary of the method: (§2)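 MDCK cells infected at MOI 3.0 (single-cycle) with PR8, Cal09 or swine H3N2 Minnesota, then treated with compound for 24 h. Supernatant HA titers were read by 2-fold serial dilution with an equal volume of 1% chicken RBCs, 60 min at 4 °C. Expressed as percent of untreated-cell HA titer; IC50 derived; n = 4.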

[2] = tested on: Influenza A virus (A/California/04/2009(H1N1)); test: as §1; assay type: functional, cell-based; summary of the method: as §2
[3] = Antiviral activity against Influenza A virus (A/California/04/2009(H1N1)) infected in MDCK cells assessed as virus yeild reduction preincubated with virus at 37 degC for 1 hr followed by viral infection for 1 hr measured after 3 days by crystal violet staining based plaque assay; assay type: functional, cell-based
Summary of the method: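 Plaque reduction: about 50–100 PFU/well of PR8, Cal09 or Minnesota preincubated with compound (0–10 μM) 1 h at 37 °C. Mixture then adsorbed to MDCK monolayers 1 h at 4 °C. Overlay was DMEM with 1.5% agarose, DEAE-dextran and 1 μg/mL TPCK-trypsin for 3 days at 37 °C. Glutaraldehyde fix, crystal violet stain, plaque count; IC50 derived; n = 4.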

Influenza A virus = test: Antiviral activity against Influenza A virus (A/Puerto Rico/8/34(H1N1)) infected in MDCK cells assessed as virus yeild reduction at 10 uM treated post 1 hr of viral adsorption measured at 24 hrs post infection by crystal violet staining based plaque assay; assay type: functional, cell-based; conditions: A/Puerto Rico/8/1934(H1N1)
Summary of the method: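 Time-of-addition on MDCK cells, PR8 MOI 1.0, 10 μM compound. Three arms: cells pretreated before infection; compound present during adsorption 1 h at 4 °C; or compound added after removal of unadsorbed virus. Virus yield at 24 h p.i. by plaque assay; n = 3.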

[4] = Drug uptake in human A549 cell cytoplasm at 20 uM after 4 hrs by DAPI staining based confocal microscopic analysis; assay type: ADME; conditions: a549, 4 h
Summary of the method: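 A549 cells incubated with 20 μM compound 4 h at 37 °C, then fixed and DAPI-stained. Compound intrinsic fluorescence located by confocal microscopy.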

[5] = Selectivity index, ratio of CC50 for MDCK cells to IC50 for Influenza A virus (A/Puerto Rico/8/34(H1N1)) infected in MDCK cells by plaque assay; assay type: toxicity, cell-based; conditions: dog, read-out: Ratio CC50/IC50

O=C(Nc1ccccc1Nc1c2ccccc2nc2c1[nH]c1ccccc12)c1cccc(B(O)O)c1
IC50 [1]: 4.3 µM | Activity [2]: Dose-dependent effect | IC50 [3]: 3.7 µM | Activity (Influenza A virus): inactive | Drug uptake [4]: Active | selectivity ratio [5]: 56.8 to 64.6
